The results in this text go back to ChEMBL document CHEMBL3596101, “The Mechanism of Ca(2+) Movement in the Involvement of Baicalein-Induced Cytotoxicity in ZR-75-1 Human Breast Cancer Cells” (J Nat Prod, 2015).

Activity calls are given as the source filed them. No cut-off for these calls is given here.

The subject of assay [1] is ZR-75-1. The experiment in a line: Increase in intracellular Ca2+ level in human ZR-75-1 cells at 40 uM treated for 25 secs by fura-2-AM dye-based spectrofluorophotometric analysis in presence of Ca2+ containing medium (reference value: 50 +/- 3 nM). The assay is classed as functional. In a few lines: (§1)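 Fura-2-loaded ZR-75-1 cells (0.5 million per 1 mL, stirred, 25 °C) in Ca2+-containing or Ca2+-free medium. Compound added at 25 s. 340/380 nm excitation, 510 nm emission at 1 s intervals, calibrated to nM. Concentration-response from baseline-subtracted area under curve (25–250 s) as % of 50 μM response in Ca2+ medium. EC50 from Hill fit. Three experiments.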

Assay [2] deals with ZR-75-1. The experiment in a line: Increase in intracellular Ca2+ level in human ZR-75-1 cells treated for 25 secs by fura-2-AM dye-based spectrofluorophotometric analysis in presence of Ca2+-free medium. In kind it is functional, cell-based. In a few lines:
as §1

The test system of assay [3] is ZR-75-1. In words: Induction of Ca2+ influx in human ZR-75-1 cells at 40 uM by measuring Mn2+ quenching of fura-2-AM for 200 secs by spectrofluorophotometric analysis in presence of Ca2+ containing medium. In kind it is functional, cell-based. In a few lines:
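Mn2+ quench assay: 50 μM MnCl2 added to fura-2-loaded ZR-75-1 cells in Ca2+-containing medium 1 min before recording. Excitation 360 nm (Ca2+-insensitive), emission 510 nm, 1 s intervals, 25 °C. Compound (40 μM) added during the trace, recorded up to 200 s. Arbitrary units, three experiments.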

In assay [4] the test system is ZR-75-1. In words: Induction of apoptosis in human ZR-75-1 cells assessed as late apoptotic cells at 40 uM after 24 hrs by annexin V-FITC/propidium iodide staining-based flow cytometric analysis (reference value: 2.53%). The assay is classed as functional. In a few lines: (§2)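 ZR-75-1 cells exposed to 20–40 μM compound for 24 h, with 5 μM BAPTA-AM or NAC added first where indicated. Cells stained with Alexa Fluor 488 annexin V/PI for 15 min, at least 20000 cells analysed by flow cytometry (488 nm excitation, 530/575 nm filters). Early = annexin V+/PI−, late = annexin V+/PI+. Three independent biological replicates.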

Assay [5] has as its system ZR-75-1. The experiment in a line: Induction of apoptosis in human ZR-75-1 cells assessed as late apoptotic cells at 30 uM after 24 hrs by annexin V-FITC/propidium iodide staining-based flow cytometric analysis (reference value: 2.53%). In kind it is functional. In a few lines:
as §2

Assay [6] has as its system ZR-75-1. In words: Induction of apoptosis in human ZR-75-1 cells assessed as early apoptotic cells at 30 uM after 24 hrs by annexin V-FITC/propidium iodide staining-based flow cytometric analysis (reference value: 6.84%). The assay is classed as functional. In a few lines: as §2
For assay [7], the system named is ZR-75-1. In words: Inhibition of endoplasmic reticulum Ca2+ pump inhibitor thapsigargin-induced intracellular Ca2+ increase in human ZR-75-1 cells at 40 uM pretreated with compound followed by thapsigargin induction in presence of Ca2+ free medium. The assay is classed as functional, cell-based. In a few lines: (§3)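 ZR-75-1 cells loaded with 2 μM fura-2-AM for 30 min at 25 °C, then suspended in Ca2+-free medium (pH 7.4; 0.3 mM EGTA, 3 mM MgCl2). Stirred cuvette at 25 °C. Thapsigargin (1 μM) or BHQ (50 μM) given before or after 40 μM compound. Excitation 340/380 nm, emission 510 nm, read at 1 s intervals. [Ca2+]i calibrated with Triton X-100/CaCl2 then EGTA.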

Assay [8] relates to ZR-75-1. In words: Change in endoplasmic reticulum Ca2+ pump inhibitor thapsigargin-induced intracellular Ca2+ increase in human ZR-75-1 cells at 40 uM pretreated with thapsigargin followed by compound addition in presence of Ca2+ free medium. The assay is classed as functional, cell-based. In a few lines:
as §3

In assay [9] the test system is ZR-75-1. In words: Effect on endoplasmic reticulum Ca2+ pump inhibitor BHQ-induced intracellular Ca2+ increase in human ZR-75-1 cells at 40 uM pretreated with BHQ followed by compound addition in presence of Ca2+ free medium. The assay is classed as functional, cell-based. In a few lines: as §3
Assay [10] deals with ZR-75-1. In words: Induction of luminal endoplasmic reticulum Ca2+ increases in human ZR-75-1 cells assessed as ratio of Ca2+ level at 40 uM by Mag-fura-2 dye-based fluorescence assay (reference value: 0.67 +/- 0.02). The assay is classed as functional. In a few lines:
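ZR-75-1 cells loaded with 2 μM Mag-fura-2-AM for 45 min at 37 °C, permeabilized 2 min with […] digitonin in high-K+ intracellular buffer (pH 7.2). Perfused with 0.2 mM Mg-ATP, free Ca2+ clamped at 170 nM. Ratio calibrated with ionomycin plus Ca2+ or EGTA, Kd 53 μM. Control versus 40 μM compound.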

Assay [11] has as its system ZR-75-1. In words: Induction of apoptosis in human ZR-75-1 cells assessed as late apoptotic cells at 20 uM after 24 hrs by annexin V-FITC/propidium iodide staining-based flow cytometric analysis (reference value: 2.53%). In kind it is functional. In a few lines:
as §2

Assay [12] concerns ZR-75-1. In words: Cytotoxicity against human ZR-75-1 cells assessed as induction cell death at 20 to 50 uM after 24 hrs by WST-1 assay in presence of Ca2+ containing medium with Ca2+ chelator BAPTA-AM. In kind it is functional, cell-based. In a few lines: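 WST-1 assay on ZR-75-1 cells seeded at 10000 cells/well, exposed to 0–50 μM compound for 24 h. Where used, 5 μM BAPTA-AM was given for 1 h beforehand, then cells were washed with Ca2+-containing medium. WST-1 incubation 30 min, A450 read. Viability expressed as % of compound-free control. Six wells per treatment, three separate experiments.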

The subject of assay [13] is ZR-75-1. The experiment in a line: Induction of apoptosis in human ZR-75-1 cells at 20 to 40 uM after 24 hrs by annexin V-FITC/propidium iodide staining-based flow cytometric analysis in presence of Ca2+ chelator BAPTA-AM. The assay is classed as functional, cell-based. In a few lines: as §2
For assay [14], the system named is ZR-75-1. In words: Induction of reactive oxygen species production in human ZR-75-1 cells at 20 uM after 24 hrs by DCFH-DA probe-based flow cytometric analysis (reference value: 3.623%). In kind it is functional. In a few lines:
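ZR-75-1 cells treated with 20–40 μM compound for 24 h, with 5 μM BAPTA-AM added first where indicated. Cells suspended at 1 × 10^6/mL, loaded with 10 μM DCFH-DA for 30 min at 37 °C. DCF read by flow cytometry (488 nm excitation, 530/30 nm filter, 10000 cells). % H2O2-positive (M1) after subtracting the baseline without probe. Three experiments.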

Assay [15] has as its system ZR-75-1. The experiment in a line: Induction of apoptosis in human ZR-75-1 cells at 20 to 40 uM preincubated for 24 hrs followed by antioxidant N-Acetylcysteine addition by annexin V-FITC/propidium iodide staining-based flow cytometric analysis. The assay is classed as functional, cell-based. In a few lines: as §2
In assay [16] the test system is ZR-75-1. The experiment in a line: Induction of apoptosis in human ZR-75-1 cells assessed as increase in cleaved caspase-3 level at 20 to 40 uM after 24 hrs by Western immunoblot analysis. The assay is classed as functional, cell-based. In a few lines: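 Confluent ZR-75-1 cells (3 × 10^6/dish) treated with 20, 30 or 40 μM compound for 24 h. Where used, 5 μM BAPTA-AM or 5 μM NAC was added before the compound. About 50 μg lysate protein run on 10% SDS-PAGE, transferred to PVDF, probed for cleaved caspase-9/-3 and β-actin, chemiluminescence. Densitometry normalized to β-actin. Three experiments.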

In assay [17] the test system is ZR-75-1. The experiment in a line: Increase in intracellular Ca2+ level in human ZR-75-1 cells at 50 uM treated for 25 secs by fura-2-AM dye-based spectrofluorophotometric analysis in presence of Ca2+ containing medium (reference value: 50 +/- 3 nM). The assay is classed as functional. Particulars: in the assay text read “40 uM treated” for “50 uM treated”. In a few lines: as §1

Consider `O=c1cc(-c2ccccc2)oc2cc(O)c(O)c(O)c12` [BAICALEIN], for which the Activity came to 220 nM in assay [1]; 6.32% in assay [4]; 1.96% in assay [5]; 50.72% in assay [6]; 2.36% in assay [11]; 22.707% in assay [14]. Moreover, the Activity in [17] stood at 220 nM. Also, the EC50 in [2] came to 35 µM. The result in assay [3] and in assay [16] was Active. In [7], the inhibition result was “Active”. The outcome in [8], in [9], in assay [12], in assay [13] and in assay [15] was inactive. In addition, the Ratio in [10] was 0.875.
